From PubChem BioAssay
BB579 growth dn = growth inhibitors of yeast BB579 in restrictive medium, primary screen, yeast lifespan-shortening project, S. cerevisiae; OD615, 48 h; inhibition, % at 10 µM; 0.51% of 140,000 active;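 active = inhibition above a set limit, 3 SD over the mean compound inhibition, cut at about 44% in these data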
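Assay system – yeast BB579 (DeaD) · Dosing – single compound dose of 10 µM, 0.25% DMSO final · Detection – OD615 turbidity measurement · Buffer or medium – CSMM-D restrictive synthetic medium containing dextrose (glucose) · Benchmarks – positive control amphotericin B 10 µg/mL · Incubation – 48 h exposure, 30 °C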
S1P3 antagonist = S1P3 receptor antagonists, primary screen, cell-based; Sphingosine 1-phosphate receptor 3 (Homo sapiens), Q99500; CHO S1P3 NFAT-BLA reporter, FRET fluorescence, antagonist mode; inhibition, % at 4.98 µM; 0.27% of 170,000 active; AID 485, 2006;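 active = inhibition above the plate cutoff, the mean inhibition of test wells on that plate plus 3 SD, cut at about 28% in these data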;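 note: cells challenged with S1P at its EC80 of 0.8 µM; blue over green emission ratio from cleaved BLA substrate after 4 h stimulation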
Target sequence (Q99500 whole entry, looked up): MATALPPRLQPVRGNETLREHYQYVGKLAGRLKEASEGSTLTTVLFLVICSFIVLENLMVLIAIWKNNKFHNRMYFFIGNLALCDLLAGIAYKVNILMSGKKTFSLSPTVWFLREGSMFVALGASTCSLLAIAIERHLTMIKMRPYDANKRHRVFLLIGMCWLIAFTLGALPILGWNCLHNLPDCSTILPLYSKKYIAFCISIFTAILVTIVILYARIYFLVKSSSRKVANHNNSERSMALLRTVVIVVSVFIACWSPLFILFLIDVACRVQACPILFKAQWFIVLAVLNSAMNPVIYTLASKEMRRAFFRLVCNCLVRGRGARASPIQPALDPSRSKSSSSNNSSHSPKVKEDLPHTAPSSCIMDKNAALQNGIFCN
Yeast lifespan up = compounds extending yeast replicative lifespan, primary screen, S. cerevisiae, OD615; inhibition of the nicotinamide effect, % at 10 µM; AID 775, 2007; 0.68% of 130,000 active; S. cerevisiae growth with nicotinamide; deaD strain in restrictive glucose medium;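 active = inhibition above a set limit, placed 3 SD over the median of all compounds, cut at about 26% in these data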
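Measured by: optical density (absorbance) at 615 nm; System: modified budding yeast, DeaD strain; Medium: restrictive CSMM-D dextrose medium; Timing: 4 h preincubation then 48 h treatment at 30 °C.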
Each line names hits and unclear results; the compound was inactive in the other large screens. Only some compounds are listed: those with a hit (about 0.98% of all), similar ones and a draw of the others.

O=C1C2C(c3ccccc3)C=CC(c3ccccc3)C2C(=O)N1c1ccncc1 (stereo unspecified)	none (no result: S1P3 antagonist)
COC(=O)Nc1nnc(Cc2ccc(OC)cc2)s1	none
Cc1ccc(C)c(C(=O)Cn2ncc(Cl)c(Cl)c2=O)c1	none (no result: S1P3 antagonist)
CSc1ccc(S(=O)(=O)NCc2ccc(Cl)cc2Cl)cc1	Yeast lifespan up 88 (no result: S1P3 antagonist)
C=CCN1C(C(=O)c2ccccc2)=C(OC(=O)COc2ccccc2)c2ccccc2S1(=O)=O	BB579 growth dn 90
Cc1ccc(N/N=C/c2c(O)cc(C)oc2=O)cc1	BB579 growth dn 96 (no result: S1P3 antagonist)
O=C(Nc1ccccc1)C1=C(O)CC(c2ccc(Cl)cc2)N2CCN=C12 (stereo unspecified)	none
Cc1ccc(CNC(=O)C(C)OC(=O)c2ccco2)cc1 (stereo unspecified)	Yeast lifespan up 39
Cc1ccc(CNC(=O)C(OC(=O)c2ccco2)C(C)C)cc1 (stereo unspecified)	none
COc1ccc(C2(C(=O)N3CCOCC3)CCCC2)cc1	none (no result: S1P3 antagonist)
CCC(=O)NC(c1cccs1)c1ccc2cccnc2c1O (stereo unspecified)	none (no result: BB579 growth dn, Yeast lifespan up)
Cc1ccc(O)c(-c2cc(-c3ccccc3[N+](=O)[O-])[nH]n2)c1	none
O=C(CNC1CCCCC1)NN=C(c1ccccc1)c1ccccc1	none (no result: BB579 growth dn, Yeast lifespan up)
CCN(CC)c1ccc(C=Nc2ccc(C)cc2C)c(O)c1	none (no result: BB579 growth dn, Yeast lifespan up)
Cc1ccc(-c2nnc(Nc3ccc(C(N)=O)cc3)c3ccccc23)cc1S(=O)(=O)NCC1CCCO1 (stereo unspecified)	none
CCOC(=O)c1c(NC(=O)C2C3C=CC(C3)C2C(=O)O)sc2c1CCC(CC)C2 (stereo unspecified)	Yeast lifespan up 42
O=C(OCn1ncc(Cl)c(Cl)c1=O)c1ccc(C(F)(F)F)cc1	none (no result: S1P3 antagonist)
CCc1nc(SCc2ccc([N+](=O)[O-])cc2)n[nH]1	none
Cc1cccc(C=Nc2ccc3c(c2)oc2ccccc23)c1O	none
CCc1ccc(OCC(=O)N(CC)CC)cc1	none (no result: BB579 growth dn, Yeast lifespan up)
CN1C(=O)c2oc3ccccc3c(=O)c2C1c1ccccn1 (stereo unspecified)	Yeast lifespan up 31
COc1ccc(C)cc1-n1nnnc1SCc1cn2ccsc2n1	none
Cc1ccc(N=Cc2cccc(O)c2O)c(C)c1	BB579 growth dn 97
CCSc1ncc(/C=N/Nc2ccc(Cl)cc2)n1C	BB579 growth dn 95 (no result: S1P3 antagonist)
O=C(COc1ccccc1)NNC1=NS(=O)(=O)c2ccccc21	none (no result: BB579 growth dn, Yeast lifespan up)
CSc1nnc(-c2cc(Br)ccc2N=Cc2c(C)[nH]n(-c3ccccc3)c2=O)c(=O)[nH]1	none (no result: BB579 growth dn, Yeast lifespan up)
COc1ccc(-c2nnc(SCC(=O)Nc3ccc(C)cc3)n2C)cc1	none
COC(=O)c1cccc(NC(=S)Nc2ccccc2Cl)c1	none (no result: BB579 growth dn, Yeast lifespan up)
C=CCSC(=C(C#N)C#N)c1cc2c([nH]1)CCCC2	BB579 growth dn 61 (no result: S1P3 antagonist)
COc1ccc(CCNC(=O)CCSc2nc(-c3ccco3)cc(C(F)(F)F)n2)cc1	none
Cc1ccc(OC(=S)Nc2ccc(F)cc2)cc1	none (no result: S1P3 antagonist, Yeast lifespan up)
CC(C)Cn1c(SCC(=O)N2CCN(S(=O)(=O)c3ccccc3)CC2)nc2ccccc21	none
COc1ccc(C)cc1S(=O)(=O)N1CCC(C(=O)NCCc2ccccc2)CC1	Yeast lifespan up 28
CCCC(=O)N1CC2(CCC)CN(C(=O)CCC)CC(CCC)(C1)C2=O	none
CCC(C)(C(=O)NC1CCCC1)N(C(=O)c1ccccn1)c1ccccc1 (stereo unspecified)	none
O=c1c(-c2ccccc2)nc(-c2ccccc2)cn1O	BB579 growth dn 49 (no result: S1P3 antagonist)
N/C(=N\OC(=O)c1cccc([N+](=O)[O-])c1)c1cccnc1	none
CSc1ccc(S(=O)(=O)NCc2ccccc2Cl)cc1	none
c1csc(CCNc2ncnc3sc4c(c23)CCC4)c1	S1P3 antagonist 94
Cc1cccc(NC(=S)NCCc2ccc(S(N)(=O)=O)cc2)c1C	none
Cc1ccccc1N=Cc1cccc(O)c1O	BB579 growth dn 97
Cc1nc2ccccc2c(=O)n1NC(=O)c1c(O)c2ccccc2n(C)c1=O	S1P3 antagonist 73 (no result: BB579 growth dn, Yeast lifespan up)
O=C(Nc1nc(-c2ccccn2)cs1)c1ccc(Cl)s1	BB579 growth dn 95
O=C1c2oc3ccccc3c(=O)c2C(c2ccc(Br)cc2)N1c1ncccn1 (stereo unspecified)	none (no result: BB579 growth dn, Yeast lifespan up)
CCCCc1nc2ccccc2c(=O)n1NC(=O)c1c(O)c2ccccc2n(C)c1=O	none (no result: BB579 growth dn, Yeast lifespan up)
Cc1cc(C)n(C(=O)c2ccc(NC(=O)C3CC3)cc2)n1	S1P3 antagonist 93
Cc1ccc2occ(C(c3nnnn3Cc3ccccc3)N3CCOCC3)c(=O)c2c1 (stereo unspecified)	Yeast lifespan up 26
Cn1c(=O)c2c(O)c(Cc3ccccc3)c(=O)[nH]c2n(C)c1=O	none
O=P(CO)(Cc1ccccc1)Cc1ccccc1	Yeast lifespan up 55
C/C(CC(=O)Nc1cccnc1)=N\NC(=O)C(=O)NC(C)C	none (no result: BB579 growth dn, Yeast lifespan up)
COc1ccc(-c2nc(NC(=O)CSCCO)sc2C)cc1	none (no result: BB579 growth dn, Yeast lifespan up)
